Measurements reported in ChEMBL document CHEMBL4351014, “Bis(het)aryl-1,2,3-triazole quinuclidines as α7 nicotinic acetylcholine receptor ligands: Synthesis, structure affinity relationships, agonism activity, [18F]-radiolabeling and PET study in rats” (Eur J Med Chem, 2019).
The source made the active and inactive calls. The calls are words filed in the database; no cut-off is given here.

What was measured:
[1] = biological target: Neuronal acetylcholine receptor subunit alpha-7 (Rattus norvegicus, UniProt Q05941); experiment: Displacement of [125I]-alpha-bungarotoxin from alpha7 nAChR in Wistar rat brain membrane incubated for 3 hrs by gamma counting analysis; format: cell membranes
Neuronal acetylcholine receptor subunit alpha-7, sequence (Q05941 whole entry): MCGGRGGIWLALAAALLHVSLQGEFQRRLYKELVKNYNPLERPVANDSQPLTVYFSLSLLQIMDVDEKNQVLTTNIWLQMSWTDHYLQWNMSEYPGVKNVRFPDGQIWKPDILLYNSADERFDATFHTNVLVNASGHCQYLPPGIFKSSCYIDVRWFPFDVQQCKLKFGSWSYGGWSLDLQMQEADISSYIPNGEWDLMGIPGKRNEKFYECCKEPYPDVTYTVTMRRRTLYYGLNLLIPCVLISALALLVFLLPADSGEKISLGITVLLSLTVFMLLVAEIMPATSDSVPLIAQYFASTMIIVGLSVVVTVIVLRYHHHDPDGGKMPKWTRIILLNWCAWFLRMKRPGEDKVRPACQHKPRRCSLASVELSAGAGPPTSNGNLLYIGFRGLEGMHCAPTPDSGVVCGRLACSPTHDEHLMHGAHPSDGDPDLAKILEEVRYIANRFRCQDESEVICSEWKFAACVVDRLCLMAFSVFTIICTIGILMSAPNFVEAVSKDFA
Procedure, shortened: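 Frontal cortex membranes from male Wistar rats (2 rats per experiment), homogenised in pH 7.4 HEPES buffer and spun at 45,000×g. 25 μg protein incubated with 2 nM [125I]α-bungarotoxin and 10^-10 to 10^-6 M competitor in pH 7.4 Tris-HCl with Ca/Mg for 3 h at 22 °C. Nonspecific binding defined with 1 μM α-bungarotoxin. Filtered on PEI-soaked GF/C, gamma counted. IC50 read graphically, converted to Ki.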

[2] = biological target: Neuronal acetylcholine receptor subunit alpha-7 (Homo sapiens) (UniProt P36544); experiment: Agonist activity at alpha7 nAChR in human SH-SY5Y cells assessed as intracellular calcium release at 7 nM preincubated for 1 min with alpha7 nAchR PAM PNU120596 prior to compound addition by Fluo-3 AM staining-based fluorescence spectral scanning multimode reader analysis; format: cell-based
Neuronal acetylcholine receptor subunit alpha-7 (Homo sapiens), sequence (P36544 whole entry): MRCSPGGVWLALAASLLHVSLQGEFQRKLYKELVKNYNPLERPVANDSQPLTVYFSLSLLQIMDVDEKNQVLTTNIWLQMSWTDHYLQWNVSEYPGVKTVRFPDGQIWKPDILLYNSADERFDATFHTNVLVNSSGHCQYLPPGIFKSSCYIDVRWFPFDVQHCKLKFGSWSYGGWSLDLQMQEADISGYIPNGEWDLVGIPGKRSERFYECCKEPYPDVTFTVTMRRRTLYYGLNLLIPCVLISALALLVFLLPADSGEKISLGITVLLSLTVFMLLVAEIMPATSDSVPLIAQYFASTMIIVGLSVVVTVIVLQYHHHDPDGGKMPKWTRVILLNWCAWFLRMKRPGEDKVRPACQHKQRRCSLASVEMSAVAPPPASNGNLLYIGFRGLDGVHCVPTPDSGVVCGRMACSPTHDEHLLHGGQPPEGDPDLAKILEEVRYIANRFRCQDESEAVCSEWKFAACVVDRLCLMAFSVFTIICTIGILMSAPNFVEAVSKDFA
Procedure, shortened: (§1)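 SH-SY5Y (ATCC) grown in MEM/F12 1:1 with 10% heat-inactivated FBS, differentiated with 10 μM retinoic acid for 7 days. Cells loaded with 10 μM fluo-3 AM plus 0.02% Pluronic F127 for 1 h at r.t. in the dark, then preincubated 20 min at r.t. in Tyrode's solution with vehicle. PNU-120596 added in the last minute. Fluorescence read at Ex 506/Em 526 nm, normalised to Triton (Fmax) and MnCl2 (Fmin). 5 experiments in duplicate, mean ± SEM.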

[3] = biological target: Neuronal acetylcholine receptor; alpha4/beta2 (Homo sapiens, UniProt P17787+P43681); experiment: Displacement of [3H]cytisine from human recombinant alpha4beta2 nAChR incubated for 120 mins by radiometric scintillation analysis; format: protein-complex assay
Neuronal acetylcholine receptor; alpha4/beta2, sequence (P17787 whole entry): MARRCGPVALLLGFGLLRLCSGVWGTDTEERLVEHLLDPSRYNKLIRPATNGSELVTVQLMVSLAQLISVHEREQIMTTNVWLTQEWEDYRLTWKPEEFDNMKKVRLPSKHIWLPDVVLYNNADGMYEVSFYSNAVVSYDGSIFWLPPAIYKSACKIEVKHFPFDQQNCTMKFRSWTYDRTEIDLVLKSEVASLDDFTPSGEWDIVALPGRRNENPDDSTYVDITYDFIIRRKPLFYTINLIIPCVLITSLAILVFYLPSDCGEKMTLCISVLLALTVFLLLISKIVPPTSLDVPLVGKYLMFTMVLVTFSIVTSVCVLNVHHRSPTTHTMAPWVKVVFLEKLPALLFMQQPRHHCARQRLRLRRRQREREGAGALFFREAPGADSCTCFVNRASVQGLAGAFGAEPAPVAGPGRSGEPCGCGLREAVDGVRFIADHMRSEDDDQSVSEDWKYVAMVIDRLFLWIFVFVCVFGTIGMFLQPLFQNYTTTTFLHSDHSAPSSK
Neuronal acetylcholine receptor; alpha4/beta2, sequence (P43681 whole entry): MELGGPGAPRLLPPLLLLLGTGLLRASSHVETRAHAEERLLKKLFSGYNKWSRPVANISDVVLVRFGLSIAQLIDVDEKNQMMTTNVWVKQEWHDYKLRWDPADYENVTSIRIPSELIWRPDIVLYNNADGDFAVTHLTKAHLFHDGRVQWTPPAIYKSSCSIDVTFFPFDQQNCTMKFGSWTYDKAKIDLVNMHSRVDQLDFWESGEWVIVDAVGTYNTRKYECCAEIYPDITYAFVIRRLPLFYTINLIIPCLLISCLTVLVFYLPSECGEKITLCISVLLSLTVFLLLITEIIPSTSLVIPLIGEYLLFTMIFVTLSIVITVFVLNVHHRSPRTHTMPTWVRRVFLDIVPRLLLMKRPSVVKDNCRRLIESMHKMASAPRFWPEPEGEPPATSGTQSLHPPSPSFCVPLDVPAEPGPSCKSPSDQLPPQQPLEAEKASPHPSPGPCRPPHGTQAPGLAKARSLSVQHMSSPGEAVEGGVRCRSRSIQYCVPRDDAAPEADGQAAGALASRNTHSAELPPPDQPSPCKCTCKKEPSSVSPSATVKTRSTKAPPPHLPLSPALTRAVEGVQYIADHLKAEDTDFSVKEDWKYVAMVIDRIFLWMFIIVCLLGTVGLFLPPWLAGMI

[4] = biological target: Neuronal acetylcholine receptor subunit alpha-7 (Homo sapiens) (UniProt P36544); experiment: (§2) Agonist activity at alpha7 nAChR in human SH-SY5Y cells assessed as release of intracellular calcium at 50 nM preincubated for 20 mins with alpha7 nAChR antagonist alpha-bungarotoxin and for 1 min with alpha7 nAChR PAM PNU120596 prior to compound addition by Fluo-3 AM staining-based fluorescence spectral scanning multimode reader analysis; format: cell-based
Procedure, shortened: (§3)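 Differentiated SH-SY5Y cells loaded with fluo-3 AM as above, then preincubated 20 min at r.t. in Tyrode's solution with 100 nM α-bungarotoxin. PNU-120596 added 1 min before test agent or 3 mM choline. Fluorescence read at Ex 506/Em 526 nm, response expressed as % of (Fmax−Fmin) from 0.3% Triton X-100 then 100 mM MnCl2. 5 experiments in duplicate, mean ± SEM.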

SH-SY5Y [5] = experiment: Cytotoxicity against human SH-SY5Y cells assessed as cell viability at 50 nM to 5 uM incubated for 48 hrs by MTS assay; format: cell-based; details: 0.05 µM
Procedure, shortened: (§4)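 Retinoic acid-differentiated SH-SY5Y cells exposed for 48 h to 10, 100 and 1000 × Ki of each agent. MTS added for 3 h, absorbance read at 490 nm. Viability given as % of vehicle-treated cells. 4 independent experiments in triplicate, mean ± SEM.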

[6] = biological target: T1, 5-hydroxytryptamine receptor 3A (Homo sapiens, UniProt P46098); experiment: Displacement of [3H]BRL 43694 from human 5HT3R by radioligand displacement assay
T1 sequence (P46098 whole entry): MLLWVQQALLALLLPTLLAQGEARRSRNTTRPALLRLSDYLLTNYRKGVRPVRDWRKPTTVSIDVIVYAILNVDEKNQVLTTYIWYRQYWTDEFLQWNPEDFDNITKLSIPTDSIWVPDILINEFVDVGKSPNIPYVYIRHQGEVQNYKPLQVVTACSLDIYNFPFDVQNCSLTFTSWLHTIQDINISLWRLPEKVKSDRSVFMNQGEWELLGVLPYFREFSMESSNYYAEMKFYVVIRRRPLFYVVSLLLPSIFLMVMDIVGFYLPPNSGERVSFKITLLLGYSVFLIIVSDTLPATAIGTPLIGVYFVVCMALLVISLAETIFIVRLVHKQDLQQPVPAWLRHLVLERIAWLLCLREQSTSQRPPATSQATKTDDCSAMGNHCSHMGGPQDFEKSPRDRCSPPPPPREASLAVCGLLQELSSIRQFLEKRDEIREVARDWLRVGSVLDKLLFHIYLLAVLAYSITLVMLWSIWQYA

[7] = biological target: Neuronal acetylcholine receptor subunit alpha-7 (Homo sapiens) (UniProt P36544); experiment: (§5) Agonist activity at alpha7 nAChR in human SH-SY5Y cells assessed as increase in intracellular calcium release at 50 nM preincubated for 1 min with alpha7 nAchR PAM PNU120596 prior to compound addition by Fluo-3 AM staining-based fluorescence spectral scanning multimode reader analysis; format: cell-based; procedure, shortened: as §1
[8] = biological target: Neuronal acetylcholine receptor subunit alpha-7 (Homo sapiens) (UniProt P36544); experiment: Agonist activity at alpha7 nAChR in human SH-SY5Y cells assessed as increase in intracellular calcium release at 130 nM preincubated for 1 min with alpha7 nAchR PAM PNU120596 prior to compound addition by Fluo-3 AM staining-based fluorescence spectral scanning multimode reader analysis; format: cell-based; procedure, shortened: as §1
SH-SY5Y [9] = experiment: Cytotoxicity against human SH-SY5Y cells assessed as cell viability at 0.13 to 1.3 uM incubated for 48 hrs by MTS assay; format: cell-based; procedure, shortened: as §4
[10] = Cytotoxicity against human SH-SY5Y cells assessed as reduction in cell viability at 13 uM incubated for 48 hrs by MTS assay relative to control; format: cell-based; details: read-out: INH; procedure, shortened: as §4
[11] = biological target: Neuronal acetylcholine receptor subunit alpha-7 (Homo sapiens) (UniProt P36544); experiment: as §2, with “130” for “50”; format: cell-based; procedure, shortened: as §3
SH-SY5Y [12] = experiment: Cytotoxicity against human SH-SY5Y cells assessed as cell viability at 0.003 to 3 uM incubated for 48 hrs by MTS assay; format: cell-based; procedure, shortened: as §4
[13] = biological target: Neuronal acetylcholine receptor subunit alpha-7 (Homo sapiens) (UniProt P36544); experiment: as §2, with “3” for “50”; format: cell-based; procedure, shortened: as §3
[14] = biological target: Neuronal acetylcholine receptor subunit alpha-7 (Homo sapiens) (UniProt P36544); experiment: as §5, with “3” for “50”, “analysis relative to choline” for “analysis”; format: cell-based; procedure, shortened: as §1

| SMILES | Ki [1] | other results |
| --- | --- | --- |
| FCC1CCN(Cc2ccc(-c3ccc(-c4cn([C@H]5CN6CCC5CC6)nn4)s3)cc2)CC1 | 1.4 nM | – |
| c1cc(CN2CCCCC2)cc(-c2ccc(-c3cn([C@H]4CN5CCC4CC5)nn3)s2)c1 | 17 nM | – |
| c1cc(-c2ccc(CN3CCOCC3)cc2)cc(-c2cn([C@H]3CN4CCC3CC4)nn2)c1 | 12.5 nM | – |
| OC1CCN(Cc2ccc(-c3ccc(-c4cn([C@H]5CN6CCC5CC6)nn4)s3)cc2)CC1 | 0.3 nM | – |
| NCc1ccc(-c2ccc(-c3cn([C@H]4CN5CCC4CC5)nn3)s2)cc1 | 0.3 nM | – |
| c1cc(-c2ccc(CN3CCCCC3)cc2)cc(-c2cn([C@H]3CN4CCC3CC4)nn2)c1 | 3 nM | – |
| OCc1cccc(-c2ccc(-c3cn([C@H]4CN5CCC4CC5)nn3)s2)c1 | 0.7 nM | Activity [2]: inactive |
| CN1CCN(Cc2cccc(-c3ccc(-c4cn([C@H]5CN6CCC5CC6)nn4)s3)c2)CC1 | 16 nM | – |
| c1cc2c(cc1-c1ccc(-c3cn([C@H]4CN5CCC4CC5)nn3)s1)OCCO2 | 140 nM | – |
| CN1CCN(Cc2ccc(-c3cccc(-c4cn([C@H]5CN6CCC5CC6)nn4)c3)cc2)CC1 | 1.9 nM | – |
| OCc1ccc(-c2ccc(-c3cn([C@H]4CN5CCC4CC5)nn3)s2)cc1F | 12 nM | – |
| c1ccc(-c2ccc(-c3cn([C@H]4CN5CCC4CC5)nn3)s2)cc1 | 43 nM | – |
| OCc1ccc(-c2ccc(-c3cn([C@H]4CN5CCC4CC5)nn3)s2)s1 | 0.8 nM | – |
| c1csc(-c2ccc(-c3cn([C@H]4CN5CCC4CC5)nn3)cc2)c1 | 110 to 160 nM | – |
| OCCOc1ccc(-c2ccc(-c3cn([C@H]4CN5CCC4CC5)nn3)s2)cc1 | 1.7 nM | – |
| OCc1ccc(-c2cccc(-c3cn([C@H]4CN5CCC4CC5)nn3)c2)cc1 | 7 nM | – |
| FCCc1ccc(-c2ccc(-c3cn([C@H]4CN5CCC4CC5)nn3)s2)cc1 | 157 nM | – |
| Fc1ccc(-c2csc(-c3cn([C@H]4CN5CCC4CC5)nn3)c2)cn1 | 31 nM | – |
| c1cc(CN2CCOCC2)cc(-c2ccc(-c3cn([C@H]4CN5CCC4CC5)nn3)s2)c1 | 16 nM | – |

| SMILES | Ki [1] | other results |
| --- | --- | --- |
| c1cc(CN2CCCCC2)cc(-c2cccc(-c3cn([C@H]4CN5CCC4CC5)nn3)c2)c1 | 122 nM | – |
| FC1CCN(Cc2ccc(-c3ccc(-c4cn([C@H]5CN6CCC5CC6)nn4)s3)cc2)CC1 | 2.8 nM | – |
| OCCc1ccc(-c2ccc(-c3cn([C@H]4CN5CCC4CC5)nn3)s2)cc1 | 1.5 nM | – |
| COCOCCOc1ccc(-c2ccc(-c3cn([C@H]4CN5CCC4CC5)nn3)s2)cc1 | 140 nM | – |
| Fc1ccc(-c2ccc(-c3cn([C@H]4CN5CCC4CC5)nn3)cc2)cn1 | > 1000 nM | – |
| FCc1cccc(-c2ccc(-c3cn([C@H]4CN5CCC4CC5)nn3)s2)c1 | 42 nM | – |
| c1cc(CN2CCOCC2)cc(-c2cccc(-c3cn([C@H]4CN5CCC4CC5)nn3)c2)c1 | 49 nM | – |
| CN1CCN(Cc2cccc(-c3cccc(-c4cn([C@H]5CN6CCC5CC6)nn4)c3)c2)CC1 | 39 nM | – |
| FCc1ccc(-c2ccc(-c3cn([C@H]4CN5CCC4CC5)nn3)s2)cc1 | – | Ki [3]: > 1000 nM; Activity [4]: inactive; Activity (SH-SY5Y [5]): Non-Toxic; Ki [6]: > 1000 nM; Activity [7]: Active |
| OCc1ccc(-c2csc(-c3cn([C@H]4CN5CCC4CC5)nn3)c2)cc1 | 1.5 nM | – |
| OCc1ccc(-c2cccc(-c3cn([C@H]4CN5CCC4CC5)nn3)c2)s1 | 0.2 nM | – |
| COC(=O)c1ccc(-c2ccc(-c3cn([C@H]4CN5CCC4CC5)nn3)s2)cc1F | 80 to 90 nM | – |
| FCCOc1ccc(-c2ccc(-c3cn([C@H]4CN5CCC4CC5)nn3)s2)cc1 | 340 nM | – |
| OCc1ccc(-c2ccc(-c3cn([C@H]4CN5CCC4CC5)nn3)cc2)s1 | 120 to 200 nM | – |
| OCc1ccc(-c2ccc(-c3cn([C@H]4CN5CCC4CC5)nn3)cc2)cc1 | 100 to 175 nM | – |
| Fc1ccc(-c2ccc(-c3cn([C@H]4CN5CCC4CC5)nn3)s2)cn1 | 13 nM | Ki [3]: > 1000 nM; Activity [8]: Active; Ki [6]: 440 nM; Activity (SH-SY5Y [9]): Non-Toxic; cytotoxicity at 48 h, 13 µM [10]: 15%; Activity [11]: inactive |
| c1cc2c(cc1-c1ccc(-c3cn([C@H]4CN5CCC4CC5)nn3)s1)CCO2 | 60 nM | – |
| OCc1ccc(-c2cccc(-c3cn([C@H]4CN5CCC4CC5)nn3)c2)cc1F | 18 nM | – |
| c1cc(-c2ccc(-c3cn([C@H]4CN5CCC4CC5)nn3)s2)ccc1CN1CCCCC1 | – | Ki [3]: 1000 nM; Activity (SH-SY5Y [12]): Non-Toxic; Ki [6]: 560 nM; Activity [13]: inactive; Activity [14]: 80% |
